This passage reports Ki and Activity results from ChEMBL document CHEMBL3098095, “Synthesis and biological properties of thiazole-analogues of pyochelin, a siderophore of Pseudomonas aeruginosa” (Bioorg Med Chem Lett, 2014).

Test [1] deals with T1, Fe(3+)-pyochelin receptor (Pseudomonas aeruginosa (strain ATCC 15692 / PAO1 / 1C / PRS 101 / LMG12228), UniProt P42512).
T1 sequence (P42512 whole entry): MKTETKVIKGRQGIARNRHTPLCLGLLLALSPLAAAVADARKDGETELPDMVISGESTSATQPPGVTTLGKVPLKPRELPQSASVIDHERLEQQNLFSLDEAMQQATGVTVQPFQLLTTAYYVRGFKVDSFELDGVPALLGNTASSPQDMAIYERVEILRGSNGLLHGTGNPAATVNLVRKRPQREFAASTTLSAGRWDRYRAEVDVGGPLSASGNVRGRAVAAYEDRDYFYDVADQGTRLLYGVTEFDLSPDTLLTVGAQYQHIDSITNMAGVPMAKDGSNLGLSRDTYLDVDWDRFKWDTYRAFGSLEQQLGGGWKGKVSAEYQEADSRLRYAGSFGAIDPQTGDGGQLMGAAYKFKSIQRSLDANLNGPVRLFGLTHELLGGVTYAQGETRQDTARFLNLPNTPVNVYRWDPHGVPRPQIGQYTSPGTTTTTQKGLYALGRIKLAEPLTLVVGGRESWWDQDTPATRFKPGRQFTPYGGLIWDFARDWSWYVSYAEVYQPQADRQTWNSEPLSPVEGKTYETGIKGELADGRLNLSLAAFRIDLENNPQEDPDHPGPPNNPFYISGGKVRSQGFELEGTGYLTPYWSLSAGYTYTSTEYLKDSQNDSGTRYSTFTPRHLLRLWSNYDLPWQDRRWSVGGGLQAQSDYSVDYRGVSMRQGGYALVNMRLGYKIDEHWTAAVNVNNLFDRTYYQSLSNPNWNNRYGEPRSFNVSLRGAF
The test can be described thus: Displacement of Pch-55Fe(III) from Pseudomonas aeruginosa PAD07 FptA after 1 hr in presence of CCCP. The method in brief: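 PAD07 P. aeruginosa (mutant lacking pyochelin and pyoverdine), OD600 0.3, held 1 h at 0 °C in 50 mM Tris–HCl pH 8.0 with 200 µM CCCP to block uptake. Tracer 1 nM Pch-55Fe(III) competed by the Fe(III)-loaded compounds over […] range. Inhibition constant (Ki) derived from the competition.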

For test [2], the system named is Pseudomonas aeruginosa. Nature of the test: Induction of iron uptake in Pseudomonas aeruginosa PAD07 at 100 nM. In kind it is functional, organism-based. The method in brief: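 PAD07 P. aeruginosa cells lacking endogenous siderophores, OD600 1, incubated at 37 °C with 100 nM of the 55Fe(III)-loaded compound. Aliquots taken at several times were centrifuged, and cell-pellet 55Fe was measured as iron transported. Repeated with the protonophore CCCP at 0 °C to check TonB-dependent uptake versus passive diffusion.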

For orientation: Ki means a dissociation constant, usually derived from enzyme kinetics or from competition with a known ligand.

The source made the active and inactive calls. The rule behind the calls is not given here.

For the compound `CN1[C@@H]([C@H]2CSC(c3ccccc3O)=N2)SC[C@H]1C(=O)O`, the Ki in test [1] (read-out: Ki) was determined as 2.2 nM. Moreover, the outcome in test [2] was Active.
On to `CN1[C@@H](c2csc(-c3ccccc3O)n2)SC[C@H]1C(=O)O`, for which, in test [1] (read-out: Ki), the Ki was 9.8 nM. Also, the result in test [2] was Active.
On to `COc1ccccc1-c1nc(C2SC[C@@H](C(=O)O)N2C)cs1` (mixture of isomers), for which the Ki result in test [1] was “Not Active”. The outcome in test [2] was inactive.
With `CN1C(c2csc(-c3ccc(O)cc3O)n2)SC[C@H]1C(=O)O` (mixture of isomers), the Ki in test [1] (read-out: Ki) is 6.5 nM. The result in test [2] was Active.
Turning to `COc1cc(O)ccc1-c1nc(C2SC[C@@H](C(=O)O)N2C)cs1` (mixture of isomers), the Ki entry in test [1] is listed as “Not Active”. In addition, the result in test [2] was inactive.
As to `CN1C(c2csc(-c3ccc(N)cc3O)n2)SC[C@H]1C(=O)O` (mixture of isomers), the Ki in test [1] (read-out: Ki) is 11.3 nM. Besides, in test [2], the result was Active.
For the compound `CN1C(c2csc(-c3cc(N)ccc3O)n2)SC[C@H]1C(=O)O` (mixture of isomers), the Ki result in test [1] is on record as “Not Active”. For the same compound, the result in test [2] was inactive.
Turning to `COc1ccc(N)cc1-c1nc(C2SC[C@@H](C(=O)O)N2C)cs1` (mixture of isomers), in test [1] (read-out: Ki), the Ki worked out at 460 nM. Further, in test [2], the outcome was inactive.
As for `COc1ccc(F)cc1-c1nc(C2SC[C@@H](C(=O)O)N2C)cs1` (mixture of isomers), the Ki in test [1] (read-out: Ki) was found to be 1440 nM. Besides, in test [2], the outcome was inactive.
